Legend:
[1] = Cytotoxicity against human MT4 cells by MTT assay; type: cell-based
Procedure, shortened: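 Mock-infected MT-4 cells were exposed to a range of compound concentrations. Viability was read by MTT at day 5. CC50 is the concentration that kills 50% of uninfected cells. The top concentration was limited by compound precipitation in culture medium. Means ± SD from at least two or three experiments.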

[2] = test system: Human immunodeficiency virus 1; experiment: Resistance index, ratio of EC50 for drug-resistant HIV1 isolate with reverse transcriptase K103N mutation to EC50 for wild type HIV1 NL4-3; type: functional
Procedure, shortened: (§1)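 Fold resistance is the EC50 against the K103N, Y181C or Y188L mutant strain divided by the EC50 against wt NL4-3. Each EC50 is from MT-4 cells infected in the presence of different drug concentrations, with viability read by MTT at day 5 postinfection.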

[3] = test system: Human immunodeficiency virus 1; experiment: Resistance index, ratio of ID50 for reverse transcriptase K103N mutant to IC50 for wild-type HIV1 sreverse transcriptase
Procedure, shortened: (§2)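 Recombinant wt and K103N, L100I or Y181I HIV-1 RT (>95% pure), 2-4 nM. RNA-dependent DNA polymerase assay on 0.5 µg poly(rA)/oligo(dT) 10:1 (0.3 µM 3'-OH ends) with 10 µM [3H]-dTTP and 8% final DMSO. Aliquots taken every 2 min. Inhibitor range 0.2-5× ID50, fitted to a noncompetitive model. Fold resistance is mutant ID50 divided by wt ID50.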

[4] = test system: Human immunodeficiency virus 1; experiment: Antiviral activity against HIV1 NL4-3 in human MT4 cells assessed as inhibition of virus-induced cytopathogenicity by MTT assay; type: functional, organism-based; settings: Human immunodeficiency virus 1, NL4-3, MT4
Procedure, shortened: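 MT-4 lymphoid cells infected with wild-type HIV-1 NL4-3 in the presence of a range of compound concentrations. Viable cells were counted by MTT colorimetric read-out at day 5 post-infection. EC50 is the concentration giving 50% protection from virus-induced cytopathic effect. Means ± SD from at least two or three experiments.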

[5] = Selectivity index, ratio of CC50 for human MT4 cells to EC50 for HIV1 NL4-3; type: toxicity, cell-based; settings: read-out: Ratio CC50/EC50
Procedure, shortened: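 Computed as CC50/EC50. CC50 comes from MTT viability of mock-infected MT-4 cells and EC50 from MTT protection of NL4-3-infected MT-4 cells, both read at day 5.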

[6] = test system: Human immunodeficiency virus 1; experiment: Resistance index, ratio of EC50 for drug-resistant HIV1 isolate with reverse transcriptase Y188L mutation to EC50 for wild type HIV1 NL4-3; type: functional; procedure, shortened: as §1
[7] = test system: Human immunodeficiency virus 1; experiment: Resistance index, ratio of ID50 for reverse transcriptase Y181I mutant to IC50 for wild-type HIV1 reverse transcriptase; procedure, shortened: as §2
[8] = test system: Human immunodeficiency virus 1; experiment: Antiviral activity against HIV1 isolates with reverse transcriptase K103N mutation in human MT4 cells assessed as inhibition of virus-induced cytopathogenicity by MTT assay; type: functional, organism-based; settings: Human immunodeficiency virus 1, MT4
Procedure, shortened: (§3)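 MT-4 lymphoid cells infected with HIV-1 carrying RT K103N, Y181C or Y188L, in the presence of different drug concentrations. Viable cells counted at day 5 postinfection by MTT colorimetric assay. EC50 is the concentration that inhibits 50% of the HIV-induced cytopathic effect.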

[9] = test system: Human immunodeficiency virus type 1 reverse transcriptase (Human immunodeficiency virus 1), Q72547 [L100I]
[10] = test system: Human immunodeficiency virus 1; experiment: Resistance index, ratio of EC50 for drug-resistant HIV1 isolate with reverse transcriptase Y181C mutation to EC50 for wild type HIV1 NL4-3; type: functional; procedure, shortened: as §1
[11] = test system: Human immunodeficiency virus 1; experiment: Antiviral activity against HIV1 isolates with reverse transcriptase Y181C mutation in human MT4 cells assessed as inhibition of virus-induced cytopathogenicity by MTT assay; type: functional, organism-based; settings: Human immunodeficiency virus 1, MT4; procedure, shortened: as §3
[12] = molecular target: Human immunodeficiency virus type 1 reverse transcriptase (Human immunodeficiency virus 1) (UniProt Q72547)
[13] = test system: Human immunodeficiency virus type 1 reverse transcriptase (Human immunodeficiency virus 1), Q72547 [Y181I]
[14] = test system: Human immunodeficiency virus 1; experiment: Resistance index, ratio of ID50 for reverse transcriptase L100I mutant to IC50 for wild-type HIV1 reverse transcriptase; procedure, shortened: as §2
[15] = test system: Human immunodeficiency virus type 1 reverse transcriptase (Human immunodeficiency virus 1), Q72547 [K103N]
[16] = test system: Human immunodeficiency virus 1; experiment: Antiviral activity against HIV1 isolates with reverse transcriptase Y188L mutation in human MT4 cells assessed as inhibition of virus-induced cytopathogenicity by MTT assay; type: functional, organism-based; settings: Human immunodeficiency virus 1, MT4; procedure, shortened: as §3

SMILES	CC50 [1]	Ratio EC50 [2]	Ratio [3]	EC50 [4]	selectivity ratio [5]	Ratio EC50 [6]	Ratio [7]	EC50 [8]	ID50 [9]	Ratio EC50 [10]	EC50 [11]	ID50 [12]	ID50 [13]	Ratio [14]	ID50 [15]	EC50 [16]
COc1ccc(CCSc2nc(Cc3c(Cl)cccc3Cl)c(C)c(=O)[nH]2)cc1	> 57000 nM	6214	123	< 0.14 nM	> 407000	49286	58	–	–	–	–	–	–	–	–	–
CC(C)c1c(Cc2c(Cl)cccc2Cl)nc(SCC(=O)c2ccccc2)[nH]c1=O	> 56000 nM	1275	894	4 nM	> 14000	1375	542	5100 nM	10100 nM	27	110 nM	31 nM	16800 nM	326	27700 nM	5500 nM
CCc1c(Cc2c(Cl)cccc2Cl)nc(SCC(=O)c2ccccc2)[nH]c1=O	> 52000 nM	171	26	7 nM	> 7430	714	5	1200 nM	3540 nM	7	46 nM	71 nM	330 nM	50	1880 nM	5000 nM
CCc1c(Cc2c(Cl)cccc2Cl)nc(SCC(=O)c2ccc(F)cc2)[nH]c1=O	> 55000 nM	671	43	7 nM	> 7860	5186	6	4700 nM	1820 nM	70	490 nM	42 nM	240 nM	43	1790 nM	36300 nM
COc1ccc(C(=O)CSc2nc(Cc3c(F)cccc3F)c(C(C)C)c(=O)[nH]2)cc1	33000 nM	8750	1440	2 nM	16500	7350	–	17500 nM	> 40000 nM	33	67 nM	26 nM	> 40000 nM	–	37300 nM	14700 nM
CC(C)c1c(Cc2c(F)cccc2Cl)nc(SCC(=O)c2ccccc2)[nH]c1=O	> 12000 nM	658	4500	5 nM	> 2400	1540	–	3290 nM	1300 nM	42	210 nM	1 nM	> 40000 nM	1300	4500 nM	7700 nM
Cc1c(Cc2c(Cl)cccc2Cl)nc(SCC(=O)c2ccccc2)[nH]c1=O	> 60000 nM	100	53	38 nM	> 1580	232	6	3790 nM	7800 nM	13	480 nM	230 nM	1380 nM	34	12000 nM	8820 nM
CCc1c(Cc2c(F)cccc2Cl)nc(SCC(=O)c2ccccc2)[nH]c1=O	> 12000 nM	100	–	12 nM	> 1000	782	–	1200 nM	9700 nM	32	390 nM	8 nM	> 40000 nM	1210	> 40000 nM	9380 nM
